Holding throughout (format): functional
The subject of experiment [1] is Staphylococcus aureus. The experiment in a line: In vitro antibacterial activity against Staphylococcus aureus Smith. The method, boiled down: (§1)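 MIC (μg/mL) determined by agar dilution on Mueller–Hinton agar. Plates were incubated at 35 °C for 18 h. MIC was taken as the lowest agent concentration that prevented visible growth.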
In experiment [2] the test system is Streptococcus pneumoniae. The experiment can be described thus: In vitro antibacterial activity against Streptococcus pneumoniae type III. The method, boiled down:
as §1

In experiment [3] the test system is Pseudomonas aeruginosa. The experiment can be described thus: In vitro antibacterial activity against Pseudomonas aeruginosa IID1210. The method, boiled down:
as §1

The test system of experiment [4] is Escherichia coli. The experiment in a line: In vitro antibacterial activity against Escherichia coli NIHJ JC-2. In short, it runs like this: as §1

Among the data in ChEMBL document CHEMBL1144355, “Synthesis and antibacterial activity of the 4-quinolone-3-carboxylic acid derivatives having a trifluoromethyl group as a novel N-1 substituent” (2005) are MIC values, retold here.

Values after ≈ are worked out from the molar mass of the structure shown.

Turning to `CN1CCN(c2cc3c(cc2F)c(=O)c(C(=O)O)cn3-c2ccc(F)cc2F)CC1`, the MIC in experiment [1] was 0.1 µg/mL (≈ 0.24 µM); in experiment [2] it was 0.39 µg/mL (≈ 0.934 µM); in experiment [3], 3.13 µg/mL (≈ 7.5 µM); in experiment [4], 0.1 µg/mL (≈ 0.24 µM).
`CN1CCN(c2cc3c(cc2F)c(=O)c(C(=O)O)cn3C)CC1`: the MIC in experiment [1] was found to be 0.39 µg/mL (≈ 1.22 µM); in experiment [2] it was 6.25 µg/mL (≈ 19.6 µM); in experiment [3] it was 1.56 µg/mL (≈ 4.89 µM); in experiment [4], 0.05 µg/mL (≈ 0.157 µM).
In the same order, the values of `NC1CCN(c2cc3c(cc2F)c(=O)c(C(=O)O)cn3C(F)(F)F)C1` (stereo unspecified) are 1.56 µg/mL (≈ 4.34 µM), 12.5 µg/mL (≈ 34.8 µM), greater than 12.5 µg/mL and 0.39 µg/mL (≈ 1.09 µM).
For `CN1CCN(c2cc3c(cc2F)c(=O)c(C(=O)O)cn3CCF)CC1`, in that order: 0.2 µg/mL (≈ 0.569 µM), 1.56 µg/mL (≈ 4.44 µM), 1.56 µg/mL (≈ 4.44 µM) and 0.0125 µg/mL (≈ 0.0356 µM).
Consider `CN1CCN(c2cc3c(cc2F)c(=O)c(C(=O)O)cn3C(C)(C)C)CC1`, for which the MIC in experiment [1] was found to be 0.2 µg/mL (≈ 0.553 µM); in experiment [2], 0.78 µg/mL (≈ 2.16 µM); in experiment [3], 1.56 µg/mL (≈ 4.32 µM); in experiment [4], 0.025 µg/mL (≈ 0.0692 µM).
For the molecule `CN1CCN(c2cc3c(cc2F)c(=O)c(C(=O)O)cn3C2CC2)CC1`, the MIC in experiment [1] is 0.1 µg/mL (≈ 0.29 µM); in experiment [2], 0.39 µg/mL (≈ 1.13 µM); in experiment [3], 0.78 µg/mL (≈ 2.26 µM); in experiment [4] it was no more than 0.0063 µg/mL.
In the same order, the values of `CN1CCN(c2cc3c(cc2F)c(=O)c(C(=O)O)cn3C(F)(F)F)CC1.Cl` are 0.78 µg/mL, 3.13 µg/mL, 6.25 µg/mL and 0.05 µg/mL.
In the case of `CCn1cc(C(=O)O)c(=O)c2cc(F)c(N3CCNCC3)cc21` [NORFLOXACIN], the MIC in experiment [1] was 0.39 µg/mL (≈ 1.22 µM); in experiment [2], 3.13 µg/mL (≈ 9.8 µM); in experiment [3], 1.56 µg/mL (≈ 4.89 µM); in experiment [4], 0.05 µg/mL (≈ 0.157 µM).
For `CCn1cc(C(=O)O)c(=O)c2cc(F)c(N3CCN(C)CC3)cc21` [PEFLOXACIN], in that order: 0.2 µg/mL (≈ 0.6 µM), 3.13 µg/mL (≈ 9.39 µM), 1.56 µg/mL (≈ 4.68 µM) and 0.025 µg/mL (≈ 0.075 µM).
